# Results published in ChEMBL document CHEMBL4627320, “Discovery of CRBN E3 Ligase Modulator CC-92480 for the Treatment of Relapsed and Refractory Multiple Myeloma” (J Med Chem, 2020).
# Active and inactive are the calls of the source. No cut-off for these calls is given here.
# Assays:
# [1] = target: T1, D(2) dopamine receptor (Homo sapiens, UniProt P14416); experiment: Agonist activity at D2S (unknown origin)
# [2] = target: Protein cereblon/Eukaryotic peptide chain release factor GTP-binding subunit ERF3A (Homo sapiens, UniProt P15170+Q96SW2); experiment: Induction of CRBN-mediated pLOC-ePL-tagged GSPT1 (unknown origin) degradation in human DF15 cells assessed as minimum protein remaining incubated for 4 hrs by luminescence based beta-galactosidase enzyme fragmentation complementation assay; format: cell-based
# [3] = target: Protein cereblon/Zinc finger protein Aiolos (Homo sapiens, UniProt Q96SW2+Q9UKT9); experiment: Induction of CRBN-mediated pLOC-ePL-tagged aiolos (unknown origin) degradation in human DF15 cells assessed as minimum protein remaining incubated for 4 hrs by luminescence based beta-galactosidase enzyme fragmentation complementation assay; format: cell-based
# [4] = system: PBMC; experiment: Cytotoxicity against PBMC (unknown origin); format: cell-based
# [5] = target: D(2) dopamine receptor (Rattus norvegicus) (UniProt P61169); experiment: In vivo agonist activity at D2S in rat assessed as suppression of gut motility administered daily for 7 days; format: functional, organism-based
# [6] = (§1) Antiproliferative activity against lenalidomide-resistant human H929-R10-1 cells incubated for 5 days by CellTiter-Glo assay; format: functional; conditions: 120 h
# Procedure, shortened: (§2)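 H929 R10-1 cells kept in log phase at 37°C, 5% CO₂, and plated at 5000 cells/well. Compounds were added as 10-point duplicate curves starting at 10µM with 1:3 dilutions, in 0.1% DMSO, final volume 40µl. Plates were incubated for 5 days. Viability was read by CellTiter-Glo luminescence after 1 h at room temperature in the dark. IC50 is the mean of ≥3 separate determinations.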
# [7] = target: Adrenergic receptor alpha-1 (Homo sapiens) (UniProt P35348+P25100+P35368); experiment: Inhibition of adrenergic receptor alpha1 (unknown origin) at 10 uM relative to control; format: protein assay
# [8] = target: Protein cereblon/DNA damage-binding protein 1 (Homo sapiens, UniProt Q96SW2); experiment: Displacement of Cy5-conjugated CELMoD from N-terminal 6-His tagged CRBN (1 to 442 residues) (unknown origin)/DDB1 (1 to 1140 residues) (unknown origin) incubated for 10 mins by FRET assay; format: protein assay
# [9] = target: T1, D(2) dopamine receptor; experiment: Inhibition of D2S (unknown origin) at 10 uM relative to control
# [10] = Solubility of the compound; format: physicochemical
# [11] = species on record: Homo sapiens; experiment: as §1; format: functional; procedure, shortened: as §2
# [12] = Drug metabolism in assay cell medium assessed as compound racemization measured within 24 hrs; format: physicochemical
# Procedure, shortened: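 Compound held in the same cell medium used for the H929 R10-1 antiproliferation assay; enantiomer levels followed by chiral monitoring over 24 h.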
# [13] = species on record: Homo sapiens; experiment: Induction of apoptosis in lenalidomide-resistant human H929-R10-1 cells assessed as caspase3 induction at 1 uM measured over 150 hrs by live cell imaging analysis; format: functional
# Procedure, shortened: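 Lenalidomide-refractory H929 R10-1 cells were treated at concentrations from 1 nM to 1 μM. Caspase-3 induction was quantified by live-cell imaging over 150 h.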
# [14] = species on record: Homo sapiens; experiment: Induction of apoptosis in lenalidomide-resistant human H929-R10-1 cells assessed as increase in cleaved caspase1 level at 1 to 100 nM after 72 hrs by Western blot analysis; format: functional
# Procedure, shortened: (§3)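 H929 R10-1 cells treated with DMSO or compound (1–100 nM) for 72 h, washed in PBS, lysed in NP-40/Tris pH 8 buffer with protease and phosphatase inhibitors; clarified lysates immunoblotted for p27, cleaved caspase-1, -3, -7 and cleaved PARP, with β-tubulin, using fluorescent secondary antibodies.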
# [15] = species on record: Homo sapiens; experiment: Induction of apoptosis in lenalidomide-resistant human H929-R10-1 cells assessed as increase in cleaved caspase7 level at 1 to 100 nM after 72 hrs by Western blot analysis; format: functional; procedure, shortened: as §3
# [16] = species on record: Homo sapiens; experiment: Induction of apoptosis in lenalidomide-resistant human H929-R10-1 cells assessed as increase in cleaved caspase3 level at 1 to 100 nM after 72 hrs by Western blot analysis; format: functional; procedure, shortened: as §3
# [17] = species on record: Homo sapiens; experiment: Induction of apoptosis in lenalidomide-resistant human H929-R10-1 cells assessed as p27 stabilization at 1 to 100 nM after 72 hrs by Western blot analysis; format: functional; procedure, shortened: as §3
# [18] = species on record: Homo sapiens; experiment: Induction of apoptosis in lenalidomide-resistant human H929-R10-1 cells assessed as increase in cleaved PARP level after 72 hrs by Western blot analysis; format: functional; procedure, shortened: as §3
EC50 [2] [nM],EC50 [3] [nM],inhibition [7] [%],inhibition [9] [%],SMILES,IC50 [6] [nM],other results
> 10000,0.1,102,99.1,O=C1CCC(N2Cc3c(OCc4ccc(CN5CCN(c6ccc(F)cc6F)CC5)cc4)cccc3C2=O)C(=O)N1 (racemic),1.7,EC50 [1]: 16 nM; Activity [4]: Non-Toxic; Activity [5]: Active; IC50 [8]: 55.1 to 502 nM
,0.3,21.5,66,CC1(C)CCN(Cc2ccc(COc3cccc4c3CN(C3CCC(=O)NC3=O)C4=O)cc2)CC1 (centres undefined),9.9,
,3,,,CN1CCN(Cc2ccc(COc3cccc4c3CN(C3CCC(=O)NC3=O)C4=O)cc2)CC1 (centres undefined),510,
> 10000,0.1,,,O=C1CCC(N2Cc3c(OCc4ccc(CN5CCN(c6ccc(Cl)cc6)CC5)cc4)cccc3C2=O)C(=O)N1 (centres undefined),3.6,Activity [4]: Non-Toxic
,0.1,,,O=C1CC[C@H](N2Cc3c(OCc4ccc(CN5CCN(c6ccc(F)cc6F)CC5)cc4)cccc3C2=O)C(=O)N1,3.8,IC50 [8]: 37 nM
,0.6,41.5,95.4,O=C1CCC(N2Cc3c(OCc4ccc(CN5CCC(C(F)(F)F)CC5)cc4)cccc3C2=O)C(=O)N1 (centres undefined),8.3,
,0.3,,,CC(C)N1CCN(Cc2ccc(COc3cccc4c3CN(C3CCC(=O)NC3=O)C4=O)cc2)CC1 (centres undefined),35.1,
,1,92.1,100,N#Cc1cccnc1N1CCN(Cc2ccc(COc3cccc4c3CN(C3CCC(=O)NC3=O)C4=O)cc2)CC1 (centres undefined),56,
,0.1,70.3,0.4,O=C1CCC(N2Cc3c(OCc4ccc(C(=O)N5CCN(c6ccc(F)cc6F)CC5)cc4)cccc3C2=O)C(=O)N1 (centres undefined),4.9,solubility [10]: < 7 µg/mL
,0.4,25.2,32.9,NC(=O)c1ccc(N2CCN(Cc3ccc(COc4cccc5c4CN(C4CCC(=O)NC4=O)C5=O)cc3)CC2)cn1 (centres undefined),3.5,
> 10000,0.1,,,O=C1CCC(N2Cc3c(OCc4ccc(CN5CCN(c6cccc(F)c6)CC5)cc4)cccc3C2=O)C(=O)N1 (centres undefined),3.7,Activity [4]: Non-Toxic
> 10000,2.4,,,O=C1CCC(N2C(=O)c3cccc(OCc4ccc(CN5CCN(c6ccc(F)cc6F)CC5)cc4)c3C2=O)C(=O)N1 (centres undefined),159,IC50 [8]: 502 nM
,,,,Cc1ccc(NC(=O)NCc2ccc3c(c2)CN(C2CCC(=O)NC2=O)C3=O)cc1Cl (centres undefined),,IC50 [4]: > 5000 nM; Activity [11]: Active
,0.6,,,O=C1CCC(N2Cc3c(OCc4ccc(CN5CCN(c6ccc(Cl)cc6Cl)CC5=O)cc4)cccc3C2=O)C(=O)N1 (centres undefined),6.7,solubility [10]: < 7 µg/mL
,0.5,,,O=C1CC[C@@H](N2Cc3c(OCc4ccc(CN5CCN(c6ccc(F)cc6F)CC5)cc4)cccc3C2=O)C(=O)N1,4.3,Drug metabolism [12]: Metabolite_Detected; IC50 [8]: 1160 nM
> 10000,2.1,,,O=C1CCC(N2C(=O)c3cccc(OCc4ccc(CN5CCN(c6ccc(F)cc6)CC5)cc4)c3C2=O)C(=O)N1 (centres undefined),146,IC50 [8]: 322 nM
> 10000,> 10000,,,CN1C(=O)CCC(N2Cc3c(OCc4ccc(CN5CCN(c6ccc(F)cc6F)CC5)cc4)cccc3C2=O)C1=O (centres undefined),632,IC50 [8]: 28000 nM
,0.4,99,98,O=C1CCC(N2Cc3c(OCc4ccc(CN5CCN(c6ccccn6)CC5)cc4)cccc3C2=O)C(=O)N1 (centres undefined),4.6,
> 10000,0.5,,,COc1ccc(N2CCN(Cc3ccc(COc4cccc5c4CN(C4CCC(=O)NC4=O)C5=O)cc3)CC2)cc1 (centres undefined),7.1,Activity [4]: Non-Toxic

EC50 [2] [nM],EC50 [3] [nM],inhibition [7] [%],inhibition [9] [%],SMILES,IC50 [6] [nM],other results
,,,,Nc1cccc2c1CN(C1CCC(=O)NC1=O)C2=O (centres undefined),,Activity [11]: inactive; Activity [13]: Active
> 10000,0.1,100,94.7,O=C1CCC(N2Cc3c(OCc4ccc(CN5CCN(c6ccc(F)cc6)CC5)cc4)cccc3C2=O)C(=O)N1 (centres undefined),2.8,Activity [4]: Non-Toxic
,0.1,74.1,5.6,O=C1CCC(N2Cc3c(OCc4ccc(C(=O)N5CCN(c6ccc(Cl)cc6Cl)CC5)cc4)cccc3C2=O)C(=O)N1 (centres undefined),3.3,solubility [10]: < 7 µg/mL
,0.1,63,94,CC(C)C1CCN(Cc2ccc(COc3cccc4c3CN(C3CCC(=O)NC3=O)C4=O)cc2)CC1 (centres undefined),1.4,
,0.1,33.7,7.9,O=C1CCC(N2Cc3c(OCc4ccc(C(=O)N5CCN(c6ccc(Cl)cc6)CC5)cc4)cccc3C2=O)C(=O)N1 (centres undefined),6.2,solubility [10]: < 7 µg/mL
,> 10,,,C[C@]1(N2Cc3c(OCc4ccc(CN5CCN(c6ccc(F)cc6F)CC5)cc4)cccc3C2=O)CCC(=O)NC1=O,496,IC50 [8]: > 10000 nM
> 10000,0.3,,,O=C1CCC(N2Cc3c(OCc4ccc(CN5CCN(c6c(F)cccc6F)CC5)cc4)cccc3C2=O)C(=O)N1 (centres undefined),4,Activity [4]: Non-Toxic
> 10000,1.5,,,O=C1CCC(N2Cc3c(NCc4ccc(CN5CCN(c6ccc(F)cc6F)CC5)cc4)cccc3C2=O)C(=O)N1 (centres undefined),26.3,IC50 [8]: 194 nM
,0.7,97.7,90.8,O=C1CCC(N2Cc3c(OCc4ccc(CN5CCN(c6ccc(F)cn6)CC5)cc4)cccc3C2=O)C(=O)N1 (centres undefined),7.4,
,1,40.4,78.4,CC1CCN(Cc2ccc(COc3cccc4c3CN(C3CCC(=O)NC3=O)C4=O)cc2)CC1 (centres undefined),35.1,
,7.5,,,O=C1CCC(N2Cc3c(OCc4ccccc4)cccc3C2=O)C(=O)N1 (centres undefined),> 10000,
,0.5,,,O=C1CCC(N2Cc3c(OCc4ccc(CN5CCC(F)(F)CC5)cc4)cccc3C2=O)C(=O)N1 (centres undefined),20.5,
,> 100,,,C[C@@]1(N2Cc3c(OCc4ccc(CN5CCN(c6ccc(F)cc6F)CC5)cc4)cccc3C2=O)CCC(=O)NC1=O,> 5000,IC50 [8]: 9620 nM
> 10000,3.3,,,O=C1CCC(N2C(=O)c3cccc(OCc4ccc(CN5CCN(c6ccc(Cl)cc6Cl)CC5)cc4)c3C2=O)C(=O)N1 (centres undefined),170,IC50 [8]: 877 nM
> 10000,0.2,,,O=C1CCC(N2Cc3c(OCc4ccc(CN5CCN(c6ccc(Cl)cc6Cl)CC5)cc4)cccc3C2=O)C(=O)N1 (centres undefined),9.2,Activity [4]: Non-Toxic
,0.3,,,O=C1CCC(N2Cc3c(OCc4ccc(C(=O)N5CCN(c6ccc(F)cc6)CC5)cc4)cccc3C2=O)C(=O)N1 (centres undefined),3.7,solubility [10]: < 7 µg/mL
> 10000,0.1,,,O=C1CCC(N2Cc3c(OCc4ccc(CN5CCN(c6ccccc6)CC5)cc4)cccc3C2=O)C(=O)N1 (centres undefined),2.1,Activity [4]: Non-Toxic
,,,,Nc1cccc2c1C(=O)N(C1CCC(=O)NC1=O)C2=O (centres undefined),,Activity [14]: inactive; Activity [15]: inactive; Activity [16]: inactive; Activity [11]: inactive; Activity [17]: inactive; Activity [13]: Active; Activity [18]: inactive
> 10000,0.2,,,O=C1CCC(N2Cc3c(OCc4ccc(CN5CCN(c6ccccc6F)CC5)cc4)cccc3C2=O)C(=O)N1 (centres undefined),5,Activity [4]: Non-Toxic

SMILES,EC50 [2] [nM],EC50 [3] [nM],inhibition [7] [%],inhibition [9] [%],IC50 [6] [nM],other results
N#Cc1ccc(N2CCN(Cc3ccc(COc4cccc5c4CN(C4CCC(=O)NC4=O)C5=O)cc3)CC2)c(F)c1 (centres undefined),,0.1,67,54.5,1.7,EC50 [1]: > 10000 nM; Activity [5]: inactive
